In one series the test system is Influenza A virus. Description: Antiviral activity against Influenza A virus (A/Puerto Rico/8/34(H1N1)) infected in MDCK cells assessed as inhibition of virus-induced cytocidal activity after 48 hrs by CellTiter-Glo assay. Format: functional, organism-based. Particulars: A/Puerto Rico/8/1934(H1N1). In a few lines: (§1)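 MDCK cells infected with PR8 (mouse-adapted A/Puerto Rico/8/1934) or VR1679 at MOI = 1 and treated with compound at various concentrations for 2 days. Percent protection from virus killing was calculated by a formula. EC50 is the concentration giving 50% protection from the cytocidal effect. Values are mean ± SD of three independent experiments.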

Series [1] in a line: Cytotoxicity against MDCK cells assessed as reduction in cell viability after 48 hrs by CellTiter-Glo assay. The format is cell-based, Canis lupus familiaris. Particulars: dog. The gist of the method: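 Uninfected MDCK cells were exposed to compound. CC50 is the concentration that reduced cell viability by 50%.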
Series [2] has as its system Influenza A virus H3N2. Description: Antiviral activity against Influenza A virus H3N2 VR1679 infected in MDCK cells assessed as inhibition of virus-induced cytocidal activity after 48 hrs by CellTiter-Glo assay. The format is functional, organism-based. In a few lines:
as §1

In series [3] the test system is Influenza A virus H3N2. Kind of series: Antiviral activity against Influenza A virus H3N2 VR1679 infected in MDCK cells assessed as inhibition of viral nucleoprotein production at 10 uM after 6 hrs by immunostaining-based confocal microscopy. The format is functional, organism-based. The gist of the method:
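VR1679 infected MDCK cells at MOI = 1 with compound at 10 μM for 6 h. Cells were immunostained with FITC-conjugated anti-NP antibodies and DAPI for nuclei, and viral NP was imaged by laser-scanning confocal microscopy. Infected cells without compound served as controls.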

For series [4], the system named is Influenza A virus H3N2. Kind of series: Antiviral activity against Influenza A virus H3N2 VR1679 infected in MDCK cells assessed as inhibition of virus-induced cytocidal activity compound treated 4 hrs post infection by time of addition assay. Format: functional, organism-based. The gist of the method:
(§2)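 Time-of-addition assay: MDCK cells infected with VR1679 at MOI = 0.1, with compound added before infection or at various times post-infection. Percent protection of cells from virus killing was calculated by a formula. Data are the average of two independent experiments.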

The subject of series [5] is Influenza A virus H3N2. Description: Antiviral activity against Influenza A virus H3N2 VR1679 infected in MDCK cells assessed as inhibition of virus-induced cytocidal activity compound treated 6 hrs post infection by time of addition assay. Format: functional, organism-based. In a few lines: as §2
Series [6] has as its system Influenza A virus H3N2. Description: Antiviral activity against Influenza A virus H3N2 VR1679 infected in MDCK cells assessed as inhibition of virus-induced cytocidal activity compound treated 2 hrs post infection by time of addition assay. The format is functional, organism-based. In a few lines: as §2
Series [7] has as its system Influenza A virus H3N2. Description: Antiviral activity against Influenza A virus H3N2 VR1679 infected in MDCK cells assessed as inhibition of virus-induced cytocidal activity pretreated with compound before infection by time of addition assay. The format is functional, organism-based. In a few lines:
as §2

The test system of another series is MDCK. Kind of series: Binding affinity to recombinant Influenza A virus (A/Puerto Rico/8/1934(H1N1)) nucleoprotein in culture medium assessed as protection from Influenza A virus H3N2 VR1679-induced MDCK cytocidal activity after 2 days by CellTiter-Glo assay. The format is cell-based. The gist of the method:
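MDCK cells infected with VR1679 at MOI = 1, treated with compound with or without recombinant A/Puerto Rico/8/1934 NP at 500 μg/mL in the culture medium. Percent protection from virus killing was read 2 days after infection. Values are mean ± SD of three independent experiments.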

The nature of series [8]: Selectivity ratio of EC50 for Influenza A virus (A/Puerto Rico/8/34(H1N1)) infected in MDCK cells to EC50 for Influenza A virus H3N2 VR1679 infected in MDCK cells. The format is functional.

Active and inactive are the calls of the source. The calls are words filed in the database; no cut-off is given here.

In the case of `O=C(NCCN1CCCC2=C[C@H]3C[C@H](CN4CCCC[C@H]34)[C@@H]21)c1ccccc1F`, in the series with Influenza A virus, the EC50 is 5.5 µM. Also, in [1], the CC50 at 48 h is above 80 µM.
For `O=C1CCC[C@@H]2[C@H]3CCC[N+]4([O-])CCC[C@@H](CN12)[C@@H]34` (some centres not stated) [OXYMATRINE], in that order: above 80 µM and above 80 µM.
Regarding `CCN1CCCC2=C[C@H]3C[C@H](CN4CCCC[C@H]34)[C@@H]21`, the EC50 in the series with Influenza A virus came out at 7.7 µM. In series [1], the CC50 at 48 h is above 80 µM.
With `C1=C2CCCN(CC3CCC3)[C@H]2[C@@H]2C[C@H]1[C@H]1CCCCN1C2`, in the series on Influenza A virus, the EC50 came out at 18.8 µM. Further, the CC50 at 48 h in [1] is above 80 µM.
`Cc1onc(-c2ccccc2)c1C(=O)N1CCN(c2ccc([N+](=O)[O-])cc2Cl)CC1` [NUCLEOZIN]: in the series with Influenza A virus, the EC50 turned out to be 0.71 µM. For the same molecule, in series [1], the CC50 at 48 h is above 80 µM.
For `C1CN[C@@H]2C(C1)C[C@H]1C[C@@H]2CN2CCCC[C@H]12` (mixture of isomers), the EC50 with Influenza A virus turned out to be 11.2 µM. Besides, the CC50 at 48 h in series [1] was above 80 µM.
The matching figures for `CN1CCC[C@H]2C[C@H]3C[C@H](CN4CCCC[C@H]34)[C@@H]21`: 8.1 µM and above 80 µM.
Take `CN1CCC[C@@H]2C[C@H]3C[C@H](CN4CCCC[C@H]34)[C@@H]21`: the EC50 with Influenza A virus was determined as 6.2 µM. Also, the CC50 at 48 h in [1] was above 80 µM. For the same molecule, the inhibition entry in the series with Influenza A virus H3N2 [2], with Influenza A virus H3N2 [3], in the series on Influenza A virus H3N2 [4], with Influenza A virus H3N2 [6] and in the series with Influenza A virus H3N2 [7] was “Active” throughout. Moreover, the inhibition entry in the series on Influenza A virus H3N2 [5] was “inactive”. The result in the series with MDCK was Active.
Regarding `CCOC(=O)C1=C[C@@H](OC(CC)CC)[C@H](NC(C)=O)[C@@H](N)C1` [OSELTAMIVIR], the EC50 with Influenza A virus and in the series with Influenza A virus H3N2 [2] was above 80 µM each time. The CC50 at 48 h in series [1] was above 80 µM. In [8], the “Ratio EC50” value is recorded as above 200. Also, the inhibition result in the series with Influenza A virus H3N2 [3] and in the series on Influenza A virus H3N2 [5] was “inactive” in each case. Further, the inhibition entry with Influenza A virus H3N2 [4], in the series on Influenza A virus H3N2 [6] and with Influenza A virus H3N2 [7] was “Active” in each case. Moreover, the outcome in the series with MDCK was inactive.
As to `O=c1cccc2n1C[C@@H]1CNC[C@H]2C1` [CYTISINICLINE], the half-maximal effective concentration (EC50) in the series on Influenza A virus is above 80 µM. In addition, in series [1], the CC50 at 48 h was above 80 µM.
As to `O=C1CCC[C@@H]2[C@H]3CCCN4CCC[C@@H](CN12)[C@@H]34` [MATRINE], the EC50 with Influenza A virus is above 80 µM. Moreover, the CC50 at 48 h in [1] was above 80 µM.
On to `O=C(c1ccc(C(=O)N2CCCC3=C[C@H]4C[C@H](CN5CCCC[C@H]45)[C@@H]32)s1)N1CCCC2=C[C@H]3C[C@H](CN4CCCC[C@H]34)[C@@H]21`, for which the EC50 in the series on Influenza A virus worked out at 2.4 µM. Besides, in series [1], the CC50 at 48 h is above 80 µM.
For the molecule `C1CCN2C[C@@H]3C[C@@H](CN4CCCC[C@@H]34)[C@H]2C1` [SPARTEINE], in the series on Influenza A virus, the EC50 is 19.7 µM. Further, the CC50 at 48 h in series [1] was above 80 µM.
Regarding `C1CCN2C[C@@H]3C[C@@H](CN4CCCC[C@H]34)[C@H]2C1`, the EC50 in the series with Influenza A virus worked out at 21.3 µM. For the same molecule, the CC50 at 48 h in series [1] was above 80 µM.
The matching figures for `CC(C)CN1CCCC2=C[C@H]3C[C@H](CN4CCCC[C@H]34)[C@@H]21`: 34.5 µM and above 80 µM.
For the molecule `C1=C2CCCN(CC3CC3)[C@H]2[C@@H]2C[C@H]1[C@H]1CCCCN1C2`, the EC50 in the series with Influenza A virus was 15.1 µM. In series [1], the CC50 at 48 h is above 80 µM.
The matching figures for `C1=C2CCCN[C@H]2[C@@H]2C[C@H]1[C@H]1CCCCN1C2`: 14.5 µM and above 80 µM.
For `NC12CC3CC(CC(C3)C1)C2` [AMANTADINE], in that order: above 80 µM and above 80 µM.
The matching figures for `CN1CC2CC(C1)c1cccc(=O)n1C2` (configuration not stated): above 80 µM and above 80 µM.
`CN1CCCC2=C[C@H]3C[C@H](CN4CCCC[C@H]34)[C@@H]21`: the EC50 in the series with Influenza A virus was found to be 9.6 µM. The CC50 at 48 h in [1] was above 80 µM.
The matching figures for `C1=C2CCCN(CC3CCCCC3)[C@H]2[C@@H]2C[C@H]1[C@H]1CCCCN1C2`: 29.3 µM and above 80 µM.

Values taken from ChEMBL document CHEMBL3351411, “Identification and synthesis of quinolizidines with anti-influenza a virus activity” (ACS Med Chem Lett, 2014).
